Data set [1] relates to Pseudomonas aeruginosa. As to the kind of experiment: Minimum concentration of compound required to reduce the MIC of levofloxacin 8-fold in PAM 1032 strain of Pseudomonas aeruginosa that over expresses MexAB-OprM efflux pump. Format: functional. The method in brief:
(§1)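 Levofloxacin MICs were measured on PAM 1032 (MexAB-OprM overexpressor) with and without efflux pump inhibitor. MPC₈ is the lowest inhibitor concentration that cuts the levofloxacin MIC 8-fold.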

Data set [2] is described as follows: Stability in rat serum measured as % recovery at 10 min. It is filed as ADME. The settings on record: read-out: Recovery. In outline: (§2)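 Compounds were incubated in rat serum at 37 °C, with a parallel incubation in H₂O as control. At each time point, 70% trichloroacetic acid and CH₃CN were added dropwise. Unchanged compound was quantified by HPLC and reported as % recovery, averaged from two or more experiments.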

Data set [3] in a line: Stability in rat serum measured as % recovery at 5 min. Format: ADME. The settings on record: read-out: Recovery. In outline:
as §2

The subject of data set [4] is Pseudomonas aeruginosa. The experiment in a line: Minimum inhibitory concentration required to inhibit growth of PAM 1032 strain of Pseudomonas aeruginosa that over expresses MexAB-Opr M efflux pump. Format: functional. The method in brief:
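Intrinsic antibacterial activity was checked by measuring the MIC of the efflux pump inhibitor alone, without levofloxacin, against P. aeruginosa PAM 1032, which overexpresses MexAB-OprM.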

Data set [5] in a line: Stability in rat serum measured as % recovery at 3 min. It is filed as ADME. Conditions: read-out: Recovery. The method in brief: as §2
Data set [6] is described as follows: Stability in rat serum measured as % recovery at 1 min. The settings on record: read-out: Recovery. It is filed as ADME. In outline:
as §2

Data set [7] deals with Pseudomonas aeruginosa. As to the kind of experiment: Compound was evaluated in PAM 1032 strain of Pseudomonas aeruginosa for its effect on levofloxacin (40 ug/mL) potentiation. It is filed as functional. In outline:
(§3)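 Levofloxacin MIC read against P. aeruginosa PAM 1032, a laboratory strain overexpressing the MexAB-OprM pump, with the efflux pump inhibitor held at fixed levels of […].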

For data set [8], the system named is Pseudomonas aeruginosa. As to the kind of experiment: Compound was evaluated in PAM 1032 strain of Pseudomonas aeruginosa for its effect on levofloxacin ( 10 ug/mL) potentiation. It is filed as functional. The method in brief:
as §3

Data set [9] has as its system Pseudomonas aeruginosa. The experiment in a line: Compound was evaluated in PAM 1032 strain of Pseudomonas aeruginosa for its effect on levofloxacin ( 5 ug/mL) potentiation. Format: functional. In outline:
as §3

The test system of data set [10] is Pseudomonas aeruginosa. The experiment in a line: Compound was evaluated in PAM 1032 strain of Pseudomonas aeruginosa for its effect on levofloxacin (20 ug/mL) potentiation. It is filed as functional. The method in brief:
as §3

Data set [11] has as its system Pseudomonas aeruginosa. As to the kind of experiment: Compound was evaluated in PAM 1032 strain of Pseudomonas aeruginosa for its effect on levofloxacin (ug/mL) potentiation. It is filed as functional. In outline: as §3
The nature of data set [12]: Stability in rat serum measured as % recovery at 5 mins. It is filed as ADME. The settings on record: read-out: Recovery. In outline:
(§4)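 Incubated at 37 °C in rat serum for the stated time, in parallel with a water control. Samples quenched dropwise with 70% trichloroacetic acid plus acetonitrile, then analysed by HPLC. Value is % recovery of unchanged compound, averaged over two or more experiments. Phe-Arg-β-naphthylamine (MC-207,110) served as positive control.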

A short description of data set [13]: Stability in rat serum measured as % recovery at 2 hr. It is filed as ADME. Conditions: read-out: Recovery. The method in brief:
as §4

Data set [14] can be described thus: Stability in rat serum measured as % recovery at 10 mins. It is filed as ADME. Conditions: read-out: Recovery. The method in brief:
as §4

A short description of data set [15]: Stability in rat serum measured as % recovery at 3 mins. It is filed as ADME. Conditions: read-out: Recovery. The method in brief:
as §4

Data set [16] relates to Pseudomonas aeruginosa. The experiment in a line: Minimum concentration of compound required to reduce the MIC of levofloxacin 8-fold in PAM 1032 strain of Pseudomonas aeruginosa tha over expresses MexAB-Opr M efflux pump. It is filed as functional. The method in brief: as §1

Converted amounts (≈) assume the structure as drawn. Peptide text beside a SMILES is read from it.

For `CN(C(=O)[C@@H](N)Cc1ccccc1)[C@@H](CCCN)C(=O)Nc1ccc2ccccc2c1.O=C(O)C(F)(F)F.O=C(O)C(F)(F)F`, the MPC in data set [1] is 5 µg/mL. Also, the remaining at 10 min in data set [2] was 97%. Further, the remaining at 5 min in [3] was found to be 100%. Also, the minimum inhibitory concentration (MIC) – broadly, the lowest concentration that inhibits growth of the organism – in [4] was 256 µg/mL. Moreover, the remaining at 0.05 h in [5] came out at 99%. For the same compound, the remaining at 1 min in data set [6] stood at 100%.
Regarding `NCCC[C@H](NC(=O)[C@@H](N)Cc1ccccc1)C(=O)Nc1ccc2ccccc2c1`, the MPC in data set [1] was found to be 5 µg/mL. The remaining at 10 min in data set [2] was found to be 36%. Also, the remaining at 5 min in data set [3] amounted to 64%. Also, the MIC in [4] was found to be 512 µg/mL (≈ 1270 µM). Further, the remaining at 0.05 h in data set [5] stood at 80%. Besides, the remaining at 1 min in data set [6] came out at 100%.
On to `NCCC[C@@H](N)C(=O)N[C@H](CCc1ccccc1)C(=O)Nc1cnc2ccccc2c1`, for which the MPC in [1] was 20 µg/mL. Besides, the MIC is 0.125 µg/mL in [7]; 2 µg/mL in data set [8]; 4 µg/mL in data set [9]; 0.125 µg/mL in data set [10]; 4 µg/mL in data set [11].
Regarding `NCCC[C@H](N)C(=O)N[C@H](CCc1ccccc1)C(=O)Nc1cnc2ccccc2c1`, the MPC in data set [1] is 20 µg/mL. The MIC in data set [7] worked out at 0.125 µg/mL; in data set [8], 1 µg/mL; in data set [9] it was 2 µg/mL; in data set [10], 0.5 µg/mL; in data set [11], 4 µg/mL.
Turning to `NCCC[C@H](N)C(=O)N[C@@H](CCc1ccccc1)C(=O)Nc1cnc2ccccc2c1`, the MPC in data set [1] was 10 µg/mL. In addition, the MIC in [7] turned out to be 0.015 µg/mL; in [8], 0.5 µg/mL; in data set [9], 4 µg/mL; in [10] it was 0.06 µg/mL; in data set [11] it was 4 µg/mL.
Take `NCCC[C@H](N)C(=O)N[C@@H](Cc1ccccc1)C(=O)Nc1ccc2ccccc2c1`: in [1], the MPC was 10 µg/mL. Besides, in data set [2], the remaining at 10 min worked out at 38%. For the same compound, the remaining at 5 min in [3] came out at 76%. Also, the minimum inhibitory concentration (MIC) in data set [4] came to 512 µg/mL (≈ 1270 µM). Further, the remaining at 0.05 h in [5] stood at 87%. Besides, in [6], the remaining at 1 min came to 100%.
For the compound `N=C(N)NCCC[C@H](NC(=O)[C@@H](N)Cc1ccccc1)C(=O)Nc1ccc2ccccc2c1` [PABETAN] (HELM PEPTIDE1{F.R.[c1ccc2cc(N[*:1])ccc2c1]}$$$$V2.0), the MPC in data set [1] amounted to 10 µg/mL. For the same compound, the remaining at 5 min in data set [12] was 55%. The compound also displayed an MIC in [4] above 512 µg/mL. The remaining at 2 h in [13] was found to be 0%. Besides, the remaining at 10 min in data set [14] came out at 25%. The remaining at 0.05 h in [15] is 73%. Moreover, the remaining at 1 min in data set [6] stood at 100%.
For the compound `NCCC[C@@H](N)C(=O)N[C@@H](CCc1ccccc1)C(=O)Nc1cnc2ccccc2c1`, the MPC in data set [1] and in data set [16] was 10 µg/mL in each case. In addition, the MIC in data set [7] was 0.015 µg/mL; in data set [8], 0.125 µg/mL; in data set [9], 1 µg/mL; in [4] it was above 512 µg/mL; in data set [10] it was 0.03 µg/mL; in data set [11], 4 µg/mL. Moreover, the remaining at 10 min in data set [2] worked out at 100%. In [3], the remaining at 5 min turned out to be 98%. Besides, the remaining at 2 h in data set [13] is 95%. In [5], the remaining at 0.05 h worked out at 98%. For the same compound, the remaining at 1 min in data set [6] stood at 100%.
As to `NCCC[C@H](NC(=O)[C@@H](N)CCc1ccccc1)C(=O)Nc1cnc2ccccc2c1`, the MPC in [1] stood at 10 µg/mL. The minimum inhibitory concentration (MIC) turned out to be 0.03 µg/mL in [7]; 0.06 µg/mL in [8]; 1 µg/mL in data set [9]; 0.03 µg/mL in data set [10]; 4 µg/mL in data set [11].

Source of the values: ChEMBL document CHEMBL1134217, “Addressing the stability of C-capped dipeptide efflux pump inhibitors that potentiate the activity of levofloxacin in Pseudomonas aeruginosa” (Bioorg Med Chem Lett, 2001).
